Source: PubChem
This excerpt belongs to a sample that is enriched for hits.
UPR CHOP act = activators of apoptotic arm of unfolded protein response (CHOP); CHO-CHOP luciferase reporter, UPR activation, luminescence; percent of tunicamycin response over DMSO baseline; activation, % at 10 µM; actives 0.34% (n = 330,000); AID 449763;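 active means at 10 µM dose, activation of 40% or more, normalized to positive control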
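Assay system: CHO-CHOP cells, stable luciferase reporter of PERK-eIF2a-CHOP signalling / Buffer or medium: F12 plus 10% serum / Compound dosing: one dose, 10 µM in 0.5% DMSO / Times: 6 h compound treatment, 37 °C / Technique: luciferase luminescence / Read-out: % reporter activation, DMSO baseline versus tunicamycin full activation / Benchmarks: tunicamycin and DMSO controls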
Bfl-1 A1 inh = inhibitors of the anti-apoptotic protein A1, read as caspase activation. MEF A1-2A-BIM cells, Caspase-Glo 3/7 luminescence, 3 h; percent of clofoctol response, vehicle zero. actives 0.066% (n = 330,000). AID 2462. caspase activation, % (no concentration beside the values);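 active means over half of replicate activation scores above 10%, or exactly half above 10 with the replicate mean above 10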
XBP1 UPR activ = activators of adaptive arm of unfolded protein response (XBP1) | activation, % at 20 µM | AID 463104 | actives 0.33% (n = 330,000) | CHO-XBP1 luciferase reporter, IRE1-XBP1 UPR activation, luminescence; percent of tunicamycin response, DMSO as zero;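 active means versus positive control, 20 µM dose yields 30% or more activation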
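Test system: CHO-XBP1 luciferase reporter cells | Buffer or medium: Serum-containing F12 medium, 10% FBS | Schedule: 6 h compound exposure at 37 °C, 5% CO2 | Detection: Steady-Glo luciferase glow luminescence, 10 min after reagent addition | Read-out basis: Activation, % of tunicamycin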
CHOP inhibitor = inhibitors of CHOP induction in ER stress response; AID 2732; actives 3.8% (n = 220,000); inhibition, % at 10 µM; CHO-K1 CHOP-promoter luciferase, tunicamycin-induced, 15-18 h;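 active means compounds that reduced the stress-induced luciferase reporter signal by more than about 70% of percent inhibition, limit read from the data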
Large screens that a line does not name were inactive; ! = not confirmed by another sample.

COc1ccc(C(=O)N/N=C/c2ccccn2)cc1OC	none
CCCCc1nc(NCC2CCCO2)c(C#N)c2c1COC(C)(C)C2 (stereo not drawn)	CHOP inhibitor 86.3
CC(C)(C)c1cc(CCC(=O)NNC(=S)NC(=O)c2ccccc2)cc(C(C)(C)C)c1O	CHOP inhibitor 109
COc1cccc(OC)c1OCCCCc1c(C)n[nH]c1C	none
CC(=O)c1cccc(NC(=O)CSc2nnc(-c3ccc(S(=O)(=O)N4CCCC4)cc3)o2)c1	none
Cc1cccc(N2CCN(C(=O)Cc3cn(C)c4ccccc34)CC2)c1C	CHOP inhibitor 82
Cc1cc(SCC(=O)OC/C(O)=C(\C#N)c2nc3ccccc3[nH]2)c(C)cc1Br	CHOP inhibitor 70.5
CCOC(=O)c1ccc(-c2c(-c3ccccc3OC)oc3ccccc23)cc1F	none (no result: CHOP inhibitor)
Cc1ncoc1C(=O)N1CCCC(C(=O)c2cccc(OC(C)C)c2)C1 (stereo not drawn)	none
Nc1cccc2c1C(=O)N(C(=O)/C=C/c1cccc(Br)c1)C2=O	none (no result: UPR CHOP act, Bfl-1 A1 inh, XBP1 UPR activ)
CC(C)COP(=O)(OCC(C)C)C(Nc1ccccc1)c1ccc2c(c1)OCO2 (stereo not drawn)	CHOP inhibitor 76
COc1ccc(N2CCN(C(c3nnnn3CCc3ccccc3)C(C)C)CC2)cc1 (stereo not drawn)	Bfl-1 A1 inh inconclusive
O=C1c2ccccc2-c2nnc(-c3ccccc3)cc21	CHOP inhibitor 72.8
Cc1cccc(C)c1NC1=C(Cl)C(=O)OC1OC(=O)c1ccccc1 (stereo not drawn)	none
COc1ccc(/C=N/NC(=O)CCCOc2ccc(Cl)cc2Cl)cc1	CHOP inhibitor 85
CCOC(=O)C1=C(COC(=O)c2cccs2)NC(=O)NC1C (stereo not drawn)	none (no result: CHOP inhibitor)
NC(=O)C1CCN(C(=O)c2ccc([N+](=O)[O-])cc2NC(=O)c2cccs2)CC1	Bfl-1 A1 inh inconclusive (no result: CHOP inhibitor)
CCCCCCCCCCS(=O)(=O)N/N=C/c1ccccc1OC	CHOP inhibitor 82
Cc1oc2ccc(O)c(CN3CCOCC3)c2c1C(=O)c1ccc(Cl)cc1	CHOP inhibitor 71
COc1ccc(F)cc1C(=O)C1CCCN(C(=O)Cc2c(C)noc2C)C1 (stereo not drawn)	none
Cc1ccc2cc(CN(CCCN(C)C)C(=O)NCc3ccccc3)c(=O)[nH]c2c1C	CHOP inhibitor 74
Clc1ccc2nc(-c3ccc(Br)s3)cn2c1	CHOP inhibitor 75
Cc1cc(C)cc(OCC(=O)N2N=C(c3cccnc3)CC2(O)C(F)(F)F)c1 (stereo not drawn)	none
O=C(NCc1cccc(Cl)c1)c1ccc(S(=O)(=O)Nc2cccc(C(F)(F)F)c2)cc1	CHOP inhibitor 90
CC(Oc1ccc(Cl)cc1)C(=O)Nc1ccccc1C(=O)N1CCOCC1 (stereo not drawn)	Bfl-1 A1 inh inconclusive (no result: CHOP inhibitor)
COc1ccc([N+](=O)[O-])cc1NC(=O)C(C)N(C)Cc1ccc(Br)cc1 (stereo not drawn)	CHOP inhibitor 70.1
Nc1ccc(N=Nc2ccccc2O)c(N)c1	none (no result: CHOP inhibitor)
COc1ccc(CC(=O)OCc2cc3cccc(C)c3[nH]c2=O)cc1	none
O=C(COC(=O)C12CC3CC(CC(C3)C1)C2)Nc1ccc(OC(F)F)cc1	CHOP inhibitor 94.3
O=C(/C=C/c1cccnc1)/C=C/c1cccnc1	CHOP inhibitor 97 (no result: UPR CHOP act, Bfl-1 A1 inh, XBP1 UPR activ)
CCCCOC(=O)Cn1c(=O)n(CC(=O)OCCCC)c2ccccc21	none
Clc1ccc(Cc2noc(-c3cccs3)n2)cc1	CHOP inhibitor 87
CCC(=O)N1CCN(c2ccc(NC(=O)c3ccco3)cc2)CC1	none
CC(=O)C1=NOC(CNC(=O)c2c(-c3ccccc3Cl)noc2C)C1 (stereo not drawn)	none
CC(C)COP(=O)(OCC(C)C)C(Nc1ccccc1)c1ccc(F)cc1 (stereo not drawn)	CHOP inhibitor 75
Cc1nc(N2CCC(C)CC2)c2c(C)c(C(=O)Nc3ccc(C)c(F)c3)sc2n1	CHOP inhibitor 71
CC(=O)c1sc(NC(=O)COc2c(C)cc(Cl)cc2C)nc1C	CHOP inhibitor 83
O=C(CNC(=S)N(Cc1ccc(F)cc1)C1CCCCC1)NCCN1CCOCC1	none
N#Cc1c(Nc2ccc(F)cc2)sc(C(=O)c2ccccc2)c1N	none
COc1cc(/C=N/N=C(N)N)ccc1OCc1ccc(Cl)cc1	CHOP inhibitor 78
COc1ccc([C@@H]2C[C@H]3CN(c4ccccc4)C(=O)[C@]34CCCN24)c(OC)c1OC	none
COc1ccc(-c2nsc3c(N4CCCC4)ncnc23)cc1	CHOP inhibitor 90
Cc1c(Cl)cccc1NC(=O)COC(=O)C12CC3CC(CC(O)(C3)C1)C2	none (no result: CHOP inhibitor)
CC(C)(NO)/C(=N\O)c1ccccc1	CHOP inhibitor 72
CCCCOc1ccc(CNn2c(C)nc3ccccc3c2=O)cc1	CHOP inhibitor 81
O=[N+]([O-])c1ccc(O)c(/C=N\N=C2c3ccccc3-c3ccccc32)c1	CHOP inhibitor 79
COc1cccc(Oc2cn[nH]c2-c2ccc(O)cc2O)c1	none (no result: CHOP inhibitor)
COc1ccc(NC(=O)N2CCCc3cc(C)ccc32)c(OC)c1	none (no result: CHOP inhibitor)
COc1ccc(C2CC(O)(c3ccccc3)Oc3cc(OC)cc(OC)c32)cc1 (stereo not drawn)	CHOP inhibitor 85 (no result: Bfl-1 A1 inh)
COCCNc1nc2c(c(=O)n(Cc3ccccc3F)c(=O)n2C)n1C	none (no result: CHOP inhibitor)
CCOC(=O)c1c(-c2ccc(-c3ccccc3)cc2)csc1NC(=O)C1C2CCC(O2)C1C(=O)O (stereo not drawn)	CHOP inhibitor 88
CNc1nc2cc([N+](=O)[O-])c([N+](=O)[O-])cc2nc1NC	CHOP inhibitor 75.4 (no result: UPR CHOP act, XBP1 UPR activ)
COc1cc(/C=N/O)ccc1OCc1ccc(C(=O)O)cc1	CHOP inhibitor 90
COc1ccc(C2CC(C)(c3ccc(OC)cc3OC)Nc3ccccc3N2)c(OC)c1 (stereo not drawn)	CHOP inhibitor 80
NNC(=O)Cn1c(-c2nonc2N)nc2ccccc21	none
O=C(CSc1nnnn1-c1ccccc1)Nc1nc(-c2ccccc2)ns1	CHOP inhibitor 86
CC(C)CCNC(=O)C(C)N(C(=O)c1snc(C(N)=O)c1N)c1cnc2ccccc2c1 (stereo not drawn)	none
CC(C)C(=O)NC(Nc1cc(C(F)(F)F)ccc1Cl)C(Cl)(Cl)Cl (stereo not drawn)	CHOP inhibitor 72
COC(=O)c1cc(S(=O)(=O)N2CCC(C)CC2)cn1C	none (no result: CHOP inhibitor)
CCc1cccc2c(C(=O)COC(=O)c3ccc([N+](=O)[O-])s3)c[nH]c12	CHOP inhibitor 73
COc1ccccc1N1CCN(/N=C/c2cccc(Cl)c2)CC1	none (no result: CHOP inhibitor)
COc1ccc(C2C(O)C(c3c[nH]c4ccccc34)=NN2C(=O)CCl)cc1 (stereo not drawn)	Bfl-1 A1 inh 8.0 (no result: CHOP inhibitor)
CCn1c(Cn2nnc(-c3ccccc3)n2)nnc1SCc1ccc(Cl)c(Cl)c1	CHOP inhibitor 81
O=C(c1ccco1)n1nc(-c2ccccc2)nc1NCc1ccco1	CHOP inhibitor 81
COc1ccccc1-c1nnc(NC(=O)c2ccc(S(=O)(=O)N(C)C)cc2)o1	CHOP inhibitor 85
CC(=O)c1ccc(N2CCC(c3cc(-c4ccc(Cl)cc4)n[nH]3)CC2)c([N+](=O)[O-])c1	none
COc1ccc(OCC(=O)Nc2nc3ccccc3[nH]2)cc1	none
N#C/C(=C\c1ccc(N2CCCCC2)c([N+](=O)[O-])c1)c1nn(-c2ccccc2)c(N)c1C#N	none
